The values that follow come from ChEMBL document CHEMBL3596117, “Identification of 3,5,6-substituted indolin-2-one's inhibitors of Aurora B by development of a luminescent kinase assay” (Bioorg Med Chem Lett, 2015).

T1 sequence (Q96GD4 whole entry): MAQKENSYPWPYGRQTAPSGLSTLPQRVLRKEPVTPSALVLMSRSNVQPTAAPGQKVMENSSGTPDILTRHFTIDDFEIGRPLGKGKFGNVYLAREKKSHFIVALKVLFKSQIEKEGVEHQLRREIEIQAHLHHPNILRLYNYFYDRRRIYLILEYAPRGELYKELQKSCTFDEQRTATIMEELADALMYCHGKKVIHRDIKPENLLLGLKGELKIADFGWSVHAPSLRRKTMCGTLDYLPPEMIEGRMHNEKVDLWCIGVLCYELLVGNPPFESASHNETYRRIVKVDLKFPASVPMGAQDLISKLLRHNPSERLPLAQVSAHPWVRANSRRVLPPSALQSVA

The first assay concerns the target T1, Aurora kinase B (Homo sapiens, UniProt Q96GD4). The experiment in a line: Inhibition of aurora B kinase (unknown origin) at 10 uM using ATP and SB2 substrate incubated at 37 degC for 2 hrs by kinase-Glo reagent based luminescent kinase assay. In short, it runs like this:
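Aurora B at 300 ng/well with ATP and peptide substrate SB2 at the optimized levels. DMSO was kept below 2% by volume. Activity was read by Kinase-Glo luminescence, which measures the ATP left after the reaction.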
(In general: Kinase-Glo measures the ATP left after a reaction by luminescence.)
For orientation: inhibition means the percentage by which the read-out fell short of the control. With `COc1ccc(/C=C2\C(=O)Nc3cc(NC(C)=O)c(N4CCOCC4)cc32)cc1`, the inhibition was less than 30%.

The compound `Cc1cc(C)cc(Oc2cc3c(cc2NC(=O)Nc2ccc(OC(F)(F)F)cc2)NC(=O)C3Cc2ccccc2)c1` (stereo not given) yielded an inhibition of less than 30%.

On to `CCC/C=C1\C(=O)Nc2cc(NC(C)=O)c(N(CC)CC)cc21`, for which the inhibition is less than 30%.

As for `CCCC1(C(=O)OCC)C(=O)Nc2cc(NC(C)=O)c(N3CCN(c4cccc(C)c4C)CC3)cc21` (stereo not given), the inhibition was less than 30%.

Turning to `Cc1cc(C)cc(Oc2cc3c(cc2NS(=O)(=O)c2ccc(F)cc2)NC(=O)C3Cc2ccccc2)c1` (stereo not given), the inhibition is less than 30%.

With `CCCC1(C(=O)OCC)C(=O)Nc2cc(NC(=O)Nc3ccc(F)cc3)c(N3CCN(c4cccc(C)c4C)CC3)cc21` (stereo not given), the inhibition was less than 30%.

Turning to `CC(=O)Nc1cc2c(cc1N1CCOCC1)/C(=C/c1ccco1)C(=O)N2`, the inhibition is less than 30%.

`CCN(CC)c1cc2c(cc1NC(C)=O)NC(=O)/C2=C\c1cccs1` gave an inhibition of less than 30%.

Consider `CCCCCCCNC(=O)Nc1cc2c(cc1N1CCN(C(=O)OCC)CC1)/C(=C/c1ccc[nH]1)C(=O)N2`, for which the inhibition was less than 30%.

Compound `CCc1ccc(Oc2cc3c(cc2NS(=O)(=O)c2ccc(C)cc2)NC(=O)C3)cc1` returned an inhibition of less than 30%.

As to `C=CCNC(=S)Nc1cc2c(cc1Oc1cc(C)cc(C)c1)C(Cc1ccccc1)C(=O)N2` (stereo not given), the inhibition is less than 30%.

As for `C=CCC1C(=O)Nc2cc(NC(=O)Nc3ccc(F)cc3)c(N(CCC)CCC)cc21` (stereo not given), the inhibition is less than 30%.

`O=C(Nc1ccc(F)cc1)Nc1cc2c(cc1N1CCOCC1)/C(=C/c1ccc(F)cc1)C(=O)N2` registered an inhibition of 65%.

As for `CCCCC1C(=O)Nc2cc(NC(=O)Nc3ccc(F)cc3)c(N3CCOCC3)cc21` (stereo not given), the inhibition is less than 30%.

In the case of `CCN(CC)c1cc2c(cc1NC(C)=O)NC(=O)/C2=C\c1ccc[nH]1`, the inhibition was determined as 83%.

Take `C=CCC1C(=O)Nc2cc(NC(=S)Nc3ccccc3OC)c(N(CCC)CCC)cc21` (stereo not given): the inhibition was 35%.

As for `O=C1Cc2cc(N3CCOCC3)c(NC(=O)Nc3ccc(F)cc3)cc2N1`, the inhibition is less than 30%.

`O=C(Nc1ccc(C(F)(F)F)cc1)Nc1cc2c(cc1N1CCCC1)/C(=C/c1cccs1)C(=O)N2`: the inhibition came to 47%.

Turning to `CCN(CC)c1cc2c(cc1NC(C)=O)NC(=O)/C2=C\c1ccccn1`, the inhibition is less than 30%.

Turning to `C=CCNC(=S)Nc1cc2c(cc1N(CCC)CCC)/C(=C/c1ccc3c(c1)OCO3)C(=O)N2`, the inhibition was determined as 31%.

As to `O=C(Nc1ccc(C(F)(F)F)cc1)Nc1cc2c(cc1N1CCCC1)/C(=C/c1ccc[nH]1)C(=O)N2`, the inhibition turned out to be 97%.

Another assay concerns the target T1, Aurora kinase B. Description: Inhibition of aurora B kinase (unknown origin) using ATP and SB2 substrate incubated at 37 degC for 2 hrs by kinase-Glo reagent based luminescent kinase assay. In short, it runs like this: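 Aurora B at 300 ng/well with ATP and peptide substrate SB2 at optimized levels, DMSO below 2% by volume. Kinase activity was quantified by Kinase-Glo luminescence of the ATP remaining after the reaction. The assay was validated with 48 enzyme-containing and 48 enzyme-free wells for the Z′-factor. IC50 values were derived from this luminescent assay.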
The term IC50 denotes the concentration that gives 50% inhibition. Higher therefore signals a need for much substance. With `O=C(Nc1ccc(F)cc1)Nc1cc2c(cc1N1CCOCC1)/C(=C/c1ccc3c(c1)OCO3)C(=O)N2`, the IC50 was found to be 8200 nM.

`O=C(Nc1ccc(F)cc1)Nc1cc2c(cc1N1CCOCC1)/C(=C/c1ccc[nH]1)C(=O)N2` showed a 50% inhibitory concentration (IC50) of 3300 nM.

As for `CCN(CC)c1cc2c(cc1NC(C)=O)NC(=O)/C2=C\c1ccc[nH]1`, the IC50 was determined as 2500 nM.

Take `O=C(Nc1ccc(C(F)(F)F)cc1)Nc1cc2c(cc1N1CCCC1)/C(=C/c1ccc[nH]1)C(=O)N2`: the concentration for half-maximal inhibition (IC50) worked out at 1800 nM.
